Reference: ChEMBL document CHEMBL2331384, “Synthesis, crystal structure and antibacterial activity of new highly functionalized ionic compounds based on the imidazole nucleus” (2013)
Active and inactive are the calls of the source. The calls are words filed in the database; no cut-off is given here.

Tests used:
Salmonella typhimurium [1] = assay: Antimicrobial activity against Salmonella typhimurium ATCC 07095 at 200 ug after overnight incubation by disk-diffusion method; assay type: functional, Salmonella enterica subsp. enterica serovar Typhimurium; conditions: for zone of inhibition at 200 µg/disc: Salmonella enterica, read-out: DIZ; for diameter of the inhibition zone (DIZ): Salmonella enterica subsp. enterica serovar Typhimurium
Outline: (§1)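 Bacterial suspension spread over a Mueller–Hinton agar surface. 6 mm paper disks each loaded with 200 µg of compound dissolved in DMSO were placed on the agar. Plates were incubated overnight at 37 °C, and inhibition zone diameters were measured with a ruler in mm.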

Staphylococcus aureus [2] = assay: Antimicrobial activity against Staphylococcus aureus ATTC-25923 after 1 day by agar dilution method; assay type: functional; conditions: ATTC-25923, 24 h
Outline: (§2)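 Inoculum was an overnight broth culture diluted to about 10^6 cell/mL. MIC (µg/mL) was determined by a standardized agar dilution technique after 1 day of exposure.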

Escherichia coli [3] = assay: Antimicrobial activity against Escherichia coli ATTC-25922 at 200 ug after overnight incubation by disk-diffusion method; assay type: functional; conditions: for zone of inhibition at 200 µg/disc: read-out: DIZ; outline: as §1
Pseudomonas aeruginosa [4] = assay: Antimicrobial activity against Pseudomonas aeruginosa ATCC 27853 at 200 ug after overnight incubation by disk-diffusion method; assay type: functional; conditions: for zone of inhibition at 200 µg/disc: read-out: DIZ; outline: as §1
Escherichia coli [5] = assay: Antimicrobial activity against Escherichia coli ATTC-25922 after 1 day by agar dilution method; assay type: functional; conditions: ATTC-25922, 24 h; outline: as §2
Salmonella typhimurium [6] = assay: Antimicrobial activity against Salmonella typhimurium ATCC 07095 after 1 day by agar dilution method; assay type: functional, Salmonella enterica subsp. enterica serovar Typhimurium; conditions: Salmonella enterica, ATCC 07095, 24 h; outline: as §2
Staphylococcus aureus [7] = assay: Antimicrobial activity against Staphylococcus aureus ATTC-25923 at 200 ug after overnight incubation by disk-diffusion method; assay type: functional; conditions: for zone of inhibition at 200 µg/disc: read-out: DIZ; outline: as §1
Pseudomonas aeruginosa [8] = assay: Antimicrobial activity against Pseudomonas aeruginosa ATCC 27853 after 1 day by agar dilution method; assay type: functional; conditions: ATCC 27853, 24 h; outline: as §2
Escherichia coli [9] = assay: Antimicrobial activity against Escherichia coli ATTC-25922 at 100 ug after overnight incubation by disk-diffusion method; assay type: functional, organism-based
Staphylococcus aureus [10] = assay: Antimicrobial activity against Staphylococcus aureus ATTC-25923 at 100 ug after overnight incubation by disk-diffusion method; assay type: functional, organism-based
Salmonella typhimurium [11] = assay: Antimicrobial activity against Salmonella typhimurium ATCC 07095 at 100 ug after overnight incubation by disk-diffusion method; assay type: functional, organism-based; conditions: Salmonella enterica subsp. enterica serovar Typhimurium

Molecule	MIC (Staphylococcus aureus [2]) [mg/L]	MIC (Escherichia coli [5]) [mg/L]	MIC (Salmonella typhimurium [6]) [mg/L]	MIC (Pseudomonas aeruginosa [8]) [mg/L]	zone of inhibition at 200 µg/disc (Salmonella typhimurium [1]) [mm]	zone of inhibition at 200 µg/disc (Escherichia coli [3]) [mm]	zone of inhibition at 200 µg/disc (Pseudomonas aeruginosa [4]) [mm]	zone of inhibition at 200 µg/disc (Staphylococcus aureus [7]) [mm]	diameter of the inhibition zone (DIZ) (Salmonella typhimurium [1])	diameter of the inhibition zone (DIZ) (Escherichia coli [3])	diameter of the inhibition zone (DIZ) (Staphylococcus aureus [7])	diameter of the inhibition zone (DIZ) (Pseudomonas aeruginosa [4])	zone of inhibition (Escherichia coli [9]) [mm]	zone of inhibition (Staphylococcus aureus [10]) [mm]	zone of inhibition (Salmonella typhimurium [11]) [mm]
Cc1n(C)c([N+](=O)[O-])c[n+]1CC(=O)c1ccccc1.[Br-]	> 250	50	50	> 250	7	9	10	9							
Cn1c[n+](CC(=O)c2ccccc2)cc1[N+](=O)[O-].[Br-]	> 250	12.5	12.5	12.5			9		inactive	inactive	inactive				
Cc1n(C)c(I)c(I)[n+]1CC(=O)c1ccccc1.[Br-]	> 250	12.5	25	12.5	8	9	9	15							
CCOC(=O)C[n+]1c(Br)c(Br)n(C)c1CO.[Br-]	> 250	150	> 250	25		7	7		inactive		inactive				
CCOC(=O)C[n+]1c(I)c(I)n(C)c1C.[Br-]	> 250	25	> 250	25			9		inactive	inactive	inactive				
SPIRAMYCIN													9	22	9
Cn1c[n+](CC(=O)c2ccccc2)c(I)c1I.[Br-]	250	25	12.5	25	9	12	8	15							
CCOC(=O)C[n+]1cn(C)c(I)c1I.[Br-]	250	6.2	50	6.2			9		inactive	inactive	inactive				

Continued, in another order:

MIC (Staphylococcus aureus [2]) [mg/L]	MIC (Escherichia coli [5]) [mg/L]	MIC (Salmonella typhimurium [6]) [mg/L]	MIC (Pseudomonas aeruginosa [8]) [mg/L]	Molecule	zone of inhibition at 200 µg/disc (Salmonella typhimurium [1]) [mm]	zone of inhibition at 200 µg/disc (Escherichia coli [3]) [mm]	zone of inhibition at 200 µg/disc (Pseudomonas aeruginosa [4]) [mm]	zone of inhibition at 200 µg/disc (Staphylococcus aureus [7]) [mm]	diameter of the inhibition zone (DIZ) (Salmonella typhimurium [1])	diameter of the inhibition zone (DIZ) (Escherichia coli [3])	diameter of the inhibition zone (DIZ) (Staphylococcus aureus [7])	diameter of the inhibition zone (DIZ) (Pseudomonas aeruginosa [4])	zone of inhibition (Escherichia coli [9]) [mm]	zone of inhibition (Staphylococcus aureus [10]) [mm]	zone of inhibition (Salmonella typhimurium [11]) [mm]
> 250	12.5	> 250	150	Cc1n(C)c(Br)c(Br)[n+]1CC(=O)c1ccccc1.[Br-]	7	9	9	7							
> 250	25	> 250	50	Cn1c(Br)c(Br)[n+](CC(=O)c2ccccc2)c1CO.[Br-]		7	9	7	inactive						
> 250	25	> 250	250	CCOC(=O)C[n+]1c(Br)c(Br)n(C)c1C.[Br-]				10	inactive	inactive		inactive			
> 250	50	25	25	CCOC(=O)C[n+]1c(Br)c(Br)n(C)c1-c1ccccc1.[Br-]	7		7	9		inactive					
250	50	150	50	Cn1c(Br)c(Br)[n+](CC(=O)c2ccccc2)c1-c1ccccc1.[Br-]	7	9	8	12							
